According to ChEMBL document CHEMBL1156707, “Insulin-releasing activity of a series of phenylalanine derivatives” (Eur J Med Chem, 2008):

Key:
[1] = Increase in insulin releasing activity in Syrian golden hamster HIT-T15 cells at 1 uM after 1 hr relative to control; format: functional, Mesocricetus auratus
Summary of the method: (§1)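 Pre-incubated 1 h, then 1 h with compound at a range of concentrations in DMSO, 37 °C; solvent-matched control. Insulin in medium measured by radioimmunoassay. Mean ± sd, n = 3; EC50 is concentration giving 50% increase in insulin release.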

[2] = Increase in insulin releasing activity in Syrian golden hamster HIT-T15 cells at 100 uM after 1 hr relative to control; format: functional, Mesocricetus auratus; summary of the method: as §1
[3] = Increase in insulin releasing activity in Syrian golden hamster HIT-T15 cells at 10 uM after 1 hr relative to control; format: functional, Mesocricetus auratus; summary of the method: as §1
3T3-L1 [4] = assay: Effect on insulin sensitizing activity in mouse 3T3-L1 cells assessed as increase in triglyceride accumulation at 10 uM after 7 days; format: functional
Summary of the method: (§2)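 3T3-L1 preadipocytes in DMEM/10% FBS, grown to 2 days postconfluence. Differentiation induced with insulin, 0.5 mM IBMX and dexamethasone. Compound (1 or 10 mmol/L, DMSO diluted 1000-fold) present during first 4 days of differentiation; 0.1% DMSO negative control. Day 7: oil red O staining, dye extracted with isopropanol, OD 510 nm. Three or four independent experiments.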

3T3-L1 [5] = assay: Effect on insulin sensitizing activity in mouse 3T3-L1 cells assessed as increase in triglyceride accumulation at 1 uM after 7 days; format: functional; summary of the method: as §2
[6] = Increase in insulin releasing activity in Syrian golden hamster HIT-T15 cells after 1 hr; format: functional, cell-based, Mesocricetus auratus; summary of the method: as §1
Rattus norvegicus [7] = assay: Decrease in plasma glucose level in Sprague-Dawley rat at 3 mg/kg, po after 180 mins relative to control; format: functional; design: scale not given: the % may be the effect or the level left
Summary of the method: (§3)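 Normal SD rats (180–220 g), fasted overnight, 8–10 per group. Single oral dose 3 mg/kg in 0.5% CMC-Na vehicle, then oral glucose 2.5 g/kg immediately after. Caudal-vein blood drawn before dosing and at 15, 30, 60, 120, 180 min. Serum glucose measured by glucose oxidase method. Reported as % decrease versus vehicle control group.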

Rattus norvegicus [8] = assay: Decrease in plasma glucose level in Sprague-Dawley rat at 3 mg/kg, po after 15 mins relative to control; format: functional; design: scale not given: the % may be the effect or the level left; summary of the method: as §3
Rattus norvegicus [9] = assay: Decrease in plasma glucose level in Sprague-Dawley rat at 3 mg/kg, po after 60 mins relative to control; format: functional; design: scale not given: the % may be the effect or the level left; summary of the method: as §3
Rattus norvegicus [10] = assay: Decrease in plasma glucose level in Sprague-Dawley rat at 3 mg/kg, po after 30 mins relative to control; format: functional; design: scale not given: the % may be the effect or the level left; summary of the method: as §3
Rattus norvegicus [11] = assay: Decrease in plasma glucose level in Sprague-Dawley rat at 3 mg/kg, po after 120 mins relative to control; format: functional; design: scale not given: the % may be the effect or the level left; summary of the method: as §3

Molecule `CC(C)[C@H]1CC[C@H](C(=O)N[C@@H](Cc2ccc(OCCN(C)c3nc4ccccc4o3)cc2)C(=O)O)CC1` has an Activity [1] of 35.5%, an Activity [2] of 126.9% and an Activity [3] of 72.8%.

Molecule `CC(C)[C@H]1CC[C@H](C(=O)N[C@@H](Cc2ccc(OCCN(C)c3ccccn3)cc2)C(=O)O)CC1` has an Activity [1] of 26%, an Activity [2] of 83.7% and an Activity [3] of 41.5%.

With `CC(C)[C@H]1CC[C@H](C(=O)N[C@@H](Cc2ccc(OCc3ccc(C(F)(F)F)cc3)cc2)C(=O)O)CC1` the Activity [1] was 47.9%, the Activity [2] was 156.9% and the Activity [3] was 76.7%.

Work on `CN(CCOc1ccc(CC2SC(=O)NC2=O)cc1)c1ccccn1` (configuration not stated) [ROSIGLITAZONE] yielded an Activity (3T3-L1 [4]) of 35.87% and an Activity (3T3-L1 [5]) of 38.8%.

`CCOc1ccc(C[C@@H](NC(=O)[C@H]2CC[C@H](C(C)C)CC2)C(=O)O)cc1` showed an EC50 [6] of 260 nM, an Activity [1] of 76.2% and an Activity [2] of 183.8%. For the same molecule, the Activity [3] was 107.3%.

With `CCCCOc1ccc(C[C@@H](NC(=O)[C@H]2CC[C@H](C(C)C)CC2)C(=O)O)cc1` the EC50 [6] was 650 nM, the Activity [1] was 58.9% and the Activity [2] was 261.6%. The Activity [3] was 107.1%.

In the case of `CCCCOc1ccc(C[C@H](NC(=O)[C@H]2CC[C@H](C(C)C)CC2)C(=O)O)cc1`, the EC50 [6] is reported as 550 nM, the Activity [1] is reported as 73.4% and the Activity [2] is reported as 326.2%. It also gave an Activity [3] of 136.7%.

For `CC(C)[C@H]1CC[C@H](C(=O)N[C@@H](Cc2ccc(O)cc2)C(=O)O)CC1`, the Activity [1] was 17.5%, the Activity [2] was 64.8% and the Activity [3] was 35.4%.

`Cc1oc(-c2ccccc2)nc1CCOc1ccc(C[C@@H](NC(=O)[C@H]2CC[C@H](C(C)C)CC2)C(=O)O)cc1` showed an EC50 [6] of 120 nM, an Activity [1] of 105.2% and an Activity (Rattus norvegicus [7]) of 11.4%. For the same molecule, the Activity (Rattus norvegicus [8]) was 21.2%, the Activity (Rattus norvegicus [9]) was 33.7% and the Activity (Rattus norvegicus [10]) was 36.4%. The Activity [2] was 487.4%, the Activity (Rattus norvegicus [11]) was 17.3% and the Activity [3] was 200.9%.

For `CC(C)[C@H]1CC[C@H](C(=O)N[C@H](Cc2ccc(OCCN(C)c3ccccn3)cc2)C(=O)O)CC1`, the Activity [1] was 24.4%, the Activity [2] was 59.4% and the Activity [3] was 36.2%.

`CC(C)[C@H]1CC[C@H](C(=O)N[C@@H](Cc2ccc(OCCn3ccc4ccccc43)cc2)C(=O)O)CC1` gave an Activity [1] of 35.7%, an Activity [2] of 146.6% and an Activity [3] of 74.9%.

For `CC(C)[C@H]1CC[C@H](C(=O)N[C@@H](Cc2ccccc2)C(=O)O)CC1` [(S)-NATEGLINIDE], the Activity [1] was 26.4%, the Activity [2] was 61.1% and the Activity [3] was 35.3%.

`CC(C)[C@H]1CC[C@H](C(=O)N[C@H](Cc2ccc(OCCn3ccc4ccccc43)cc2)C(=O)O)CC1` showed an Activity [1] of 37.8%, an Activity [2] of 112% and an Activity [3] of 58.8%.

`CC(C)[C@H]1CC[C@H](C(=O)N[C@H](Cc2ccc(O)cc2)C(=O)O)CC1` showed an Activity [1] of 34.2%, an Activity [2] of 122.2% and an Activity [3] of 69.6%.

With `Cc1oc(-c2ccccc2)nc1CCOc1ccc(C[C@H](NC(=O)[C@H]2CC[C@H](C(C)C)CC2)C(=O)O)cc1` the Activity (3T3-L1 [4]) was 46.01%, the EC50 [6] was 540 nM and the Activity [1] was 68.5%. It also gave an Activity (3T3-L1 [5]) of 38.14%, an Activity (Rattus norvegicus [7]) of 2.07% and an Activity (Rattus norvegicus [8]) of 4.73%. For the same molecule, the Activity (Rattus norvegicus [9]) was 4.47%, the Activity (Rattus norvegicus [10]) was 8.51% and the Activity [2] was 329.2%. For the same molecule, the Activity (Rattus norvegicus [11]) was 11.3% and the Activity [3] was 131.2%.

In the case of `CC(C)[C@H]1CC[C@H](C(=O)N[C@H](Cc2ccc(OCCN(C)c3nc4ccccc4o3)cc2)C(=O)O)CC1`, the Activity [1] is reported as 24.8%, the Activity [2] is reported as 145.1% and the Activity [3] is reported as 81.7%.

`CCOc1ccc(C[C@H](NC(=O)[C@H]2CC[C@H](C(C)C)CC2)C(=O)O)cc1` gave an EC50 [6] of 960 nM, an Activity [1] of 55.8% and an Activity [2] of 151.3%. The Activity [3] was 99.9%.

In the case of `CC(C)[C@H]1CC[C@H](C(=O)N[C@@H](Cc2ccc(OCc3ccccc3)cc2)C(=O)O)CC1`, the EC50 [6] is reported as 1050 nM, the Activity [1] is reported as 53.1% and the Activity [2] is reported as 225.9%. It also gave an Activity [3] of 147.5%.

Molecule `CC(C)[C@H]1CC[C@H](C(=O)N[C@H](Cc2ccc(OCc3ccc(C(F)(F)F)cc3)cc2)C(=O)O)CC1` has an Activity [1] of 29.8%, an Activity [2] of 152.1% and an Activity [3] of 85.6%.

`CC(C)[C@H]1CC[C@H](C(=O)N[C@H](Cc2ccc(OCc3ccccc3)cc2)C(=O)O)CC1` gave an EC50 [6] of 2820 nM, an Activity [1] of 38.9% and an Activity [2] of 171.1%. For the same molecule, the Activity [3] was 94.4%.

Molecule `CC(C)[C@H]1CC[C@H](C(=O)N[C@H](Cc2ccccc2)C(=O)O)CC1` [NATEGLINIDE] has an EC50 [6] of 7590 nM, an Activity [1] of 36.3% and an Activity [2] of 124.3%. For the same molecule, the Activity [3] was 66.8%.

For `O=C(O)[C@H](CC(=O)N1C[C@H]2CCCC[C@H]2C1)Cc1ccccc1` [MITIGLINIDE], the EC50 [6] was 708 nM, the Activity [1] was 52.5% and the Activity (Rattus norvegicus [7]) was 70.3%. It also gave an Activity (Rattus norvegicus [8]) of 16.5%, an Activity (Rattus norvegicus [9]) of 61.7% and an Activity (Rattus norvegicus [10]) of 36.2%. The Activity [2] was 120%, the Activity (Rattus norvegicus [11]) was 87.3% and the Activity [3] was 66%.
